Results: ChEMBL document CHEMBL4342478, “Discovery of Potent N-Ethylurea Pyrazole Derivatives as Dual Inhibitors of Trypanosoma brucei and Trypanosoma cruzi” (ACS Med Chem Lett, 2020)
pIC50: −log10 of the molar value. ≈ marks a conversion by molar mass, not a printed value. Calls of active or inactive are those of the source. No cut-off for these calls is given here.

Key:
[1] = Half life in human liver microsomes; type: ADME, Microsome
[2] = Kinetic solubility of compound at pH 2 to 6.5 by nephelometry; type: physicochemical; details: buffer, read-out: Kinetic_solubility
Trypanosoma cruzi [3] = assay: Antitrypanosomal activity against Trypanosoma cruzi Tulahuen C2C4 trypomastigotes infected in rat L6 cells after 96 hrs by photometric analysis; type: functional, organism-based
[4] = Toxicity in BALB/c mouse infected with Trypanosoma cruzi Brazil trypomastigotes expressing firefly luciferase assessed as body weight loss at 50 mg/kg, po via gavage twice daily at 30 mins after administration with 50 mg/kg, ip CYP inhibitor, 1-aminobenzotriazole twice daily; type: organism-based; details: in vivo, 0.5 h
How it was run: (§1)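 Acutely infected BALB/c mice carried luciferase-expressing T. cruzi Brazil strain. Mice received oral gavage twice daily of 50 mg/kg test article in PBS with 2% methylcellulose and 0.5% Tween 80. Each dose followed ip 1-aminobenzotriazole 50 mg/kg by 30 min.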

[5] = Metabolic stability in mouse liver microsomes; type: ADME, Microsome
[6] = Toxicity in BALB/c mouse infected with Trypanosoma cruzi Brazil trypomastigotes expressing firefly luciferase assessed as lethargy at 50 mg/kg, po via gavage twice daily at 30 mins after administration with 50 mg/kg, ip CYP inhibitor, 1-aminobenzotriazole twice daily; type: organism-based; details: in vivo, 0.5 h; how it was run: as §1
[7] = test system: Trypanosoma brucei brucei; assay: Antitrypanosomal activity against Trypanosoma brucei brucei BS427 after 48 hrs by resazurin dye based fluorescence assay; type: functional, organism-based; details: Trypanosoma brucei, BS427, 48 h; read-out: IC50
How it was run: (§2)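 IC50 values are the mean of two independent experiments. The T. b. brucei assay uses free parasites. The T. cruzi assay uses intracellular parasites in H9c2 host cells.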

[8] = test system: Trypanosoma brucei rhodesiense; assay: Antitrypanosomal activity against blood stream form of Trypanosoma brucei rhodesiense STIB900 after 72 hrs by Alamar blue based fluorometric assay; type: functional, organism-based
[9] = Metabolic stability in human liver microsomes; type: ADME, Microsome
Leishmania donovani = assay: AntiLeishmanial activity against amastigote form of Leishmania donovani MHOM/ET/67/L82 after 72 hrs by Alamar blue dye based fluorometric analysis; type: functional, organism-based
Trypanosoma cruzi [10] = assay: Antitrypanosomal activity against Trypanosoma cruzi Brazil trypomastigotes expressing firefly luciferase infected in BALB/c mouse assessed as reduction in parasitemia at 50 mg/kg, po via gavage twice daily at 30 mins after administration with 50 mg/kg, ip CYP inhibitor, 1-aminobenzotriazole twice daily and measured after 6 days by bioluminescence assay; type: functional, organism-based
How it was run: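 BALB/c mice were infected with trypomastigotes of a transgenic T. cruzi Brazil strain expressing firefly luciferase. Treatment was by oral gavage twice daily: vehicle (PBS with 2% methylcellulose and 0.5% Tween 80), or 50 mg/kg test article given 30 min after ip 1-aminobenzotriazole 50 mg/kg. Benznidazole 30 mg/kg was given by oral gavage once daily. Parasite load was measured by bioluminescence imaging at treatment day 0 (3 days post infection) and day 6.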

Trypanosoma cruzi [11] = assay: Antitrypanosomal activity against Trypanosoma cruzi infected in rat H9C2 cells by DRAQ5 DNA dye based imaging analysis; type: functional, organism-based; how it was run: as §2
[12] = Selectivity index, ratio of cytotoxicity against rat H9C2 cells to IC50 for antitrypanosomal activity against Trypanosoma cruzi infected in rat H9C2 cells; type: toxicity, cell-based; details: read-out: Selectivity Index
Plasmodium falciparum = assay: Antiplasmodial activity against erythrocytic stage of Plasmodium falciparum after 48 hrs by [3H]-hypoxanthine incorporation assay; type: functional, organism-based
Trypanosoma cruzi [13] = assay: Trypanosomacidal activity against Trypanosoma cruzi strain Y trypomastigotes assessed as reduction in number of infected cells at 0.078 uM measured for 24 to 96 hrs by Hoechst 33342 staining based fluorescence imaging assay relative to benznidazole; type: functional
How it was run: (§3)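 Time-to-kill assay against intracellular T. cruzi, with test article at 0.312 or 0.078 μM. Controls were benznidazole 20 μM, posaconazole 0.04 μM and DMSO. The number of infected host cells was tracked over time after drug addition.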

[14] = Selectivity index, ratio of IC50 for human HEK293 cells incubated for 69 hrs by resazurin dye based fluorescence analysis to IC50 for antitrypanosomal activity against Trypanosoma brucei brucei BS427; type: toxicity; details: read-out: Ratio IC50
Trypanosoma cruzi [15] = assay: Trypanosomacidal activity against Trypanosoma cruzi strain Y trypomastigotes assessed as reduction in number of infected cells at 0.078 uM measured within first 24 hrs by Hoechst 33342 staining based fluorescence imaging assay; type: functional, organism-based; how it was run: as §3
Trypanosoma cruzi [16] = assay: Trypanosomacidal activity against Trypanosoma cruzi strain Y trypomastigotes assessed as reduction in number of infected cells at 0.312 uM measured for 24 to 96 hrs by Hoechst 33342 staining based fluorescence imaging assay relative to benznidazole; type: functional; how it was run: as §3
Trypanosoma cruzi [17] = assay: Trypanosomacidal activity against Trypanosoma cruzi strain Y trypomastigotes assessed as reduction in number of infected cells at 0.312 uM measured within first 24 hrs by Hoechst 33342 staining based fluorescence imaging assay; type: functional, organism-based; how it was run: as §3
Trypanosoma cruzi [18] = assay: Trypanosomacidal activity against Trypanosoma cruzi strain Y trypomastigotes assessed as reduction in number of infected cells at faster rate at 20 uM measured for 24 to 96 hrs by Hoechst 33342 staining based fluorescence imaging assay; type: functional, organism-based
[19] = Selectivity index, ratio of cytotoxicity against human HEK293 cells to IC50 for antitrypanosomal activity against bloodstream form of Trypanosoma brucei brucei Lister 427; type: toxicity, cell-based; details: read-out: Selectivity Index
How it was run: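 Ratio of HEK293 cytotoxicity to the IC50 against free, non-intracellular T. b. brucei parasites. IC50 values are the average of two independent experiments.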

[20] = test system: Trypanosoma brucei brucei; assay: Antitrypanosomal activity against bloodstream form of Trypanosoma brucei brucei Lister 427; type: functional, organism-based
[21] = Selectivity index, ratio of cytotoxicity against mouse 3T3 cells to IC50 for antitrypanosomal activity against Trypanosoma cruzi Tulahuen C4 infected in mouse 3T3 cells; type: toxicity, cell-based; details: read-out: Selectivity Index
Trypanosoma cruzi [22] = assay: Antitrypanosomal activity against Trypanosoma cruzi Tulahuen C4 infected in mouse 3T3 cells by Hoechst/HCS CellMask green dye based assay; type: functional, organism-based; details: Tulahuen C4, NIH3T3

Row | SMILES | pIC50 [7] | pIC50 (Trypanosoma cruzi [11]) | Activity (Trypanosoma cruzi [3]) | Activity [8] | Activity (Leishmania donovani) | selectivity ratio [12] | Activity (Plasmodium falciparum) | selectivity ratio at 69 h [14] | other results
1 | O=C(NCCn1ccc(-c2ccccc2)n1)N1CCCCC1 | 7.22 | 6.60 | Active | Active | Active | 32 | Active | 1350 | solubility kinetic [2]: > 20 µg/mL; fold change (FC) (Trypanosoma cruzi [16]): 36; Activity (Trypanosoma cruzi [17]): Active
2 | O=C(Cn1ccnc1[N+](=O)[O-])NCc1ccccc1 | – | – | – | – | – | – | – | – | Activity (Trypanosoma cruzi [18]): Active
3 | CC(C)(C)C(=O)NCCc1csc(-c2cccc(F)c2)n1 | – | 5.64 | – | – | – | 27 | – | – | selectivity ratio [19]: > 96; pIC50 [20]: 6.10
4 | O=C(NCCn1ccc(-c2ccccc2F)n1)N1CCCCC1 | 7.22 | – | Active | Active | Active | – | Active | 185 | –
5 | CCN(CC)C(=O)NCCn1ccc(-c2ccccc2)n1 | 5.70 | 5.49 | – | – | – | 16 | – | 42 | –
6 | O=C(NCCn1ccc(-c2ccc(F)cc2)n1)N1CCCC1 | 7.12 | 6.49 | – | – | – | 158 | – | 1060 | –
7 | O=C(NCCn1ccc(-c2ccc(F)cc2)n1)N1CC[C@H](F)C1 | 7.49 | 6.89 | Active | Active | Active | 398 | Active | 2450 | –

Now from value to compound, other results behind:

Row | pIC50 [7] | pIC50 (Trypanosoma cruzi [11]) | SMILES | Activity (Trypanosoma cruzi [3]) | Activity [8] | Activity (Leishmania donovani) | selectivity ratio [12] | Activity (Plasmodium falciparum) | selectivity ratio at 69 h [14] | other results
8 | 8.05 | 7.80 | O=C(NCCn1ccc(-c2ccc(F)c(F)c2)n1)N1CC[C@H](F)C1 | Active | Active | Active | 588 to 3160 | Active | 8650 | half-life [1]: 23 min; solubility kinetic [2]: > 20 µg/mL; Activity [4]: Toxic; Stability [5]: Stable; Activity [6]: Toxic; Stability [9]: Stable; Activity (Trypanosoma cruzi [10]): Active; fold change (FC) (Trypanosoma cruzi [13]): 36; Activity (Trypanosoma cruzi [15]): Active
9 | 7.80 | 7.00 | O=C(NCCn1ccc(-c2ccc(F)c(F)c2)n1)N1CC[C@@H](F)C1 | Active | Active | Active | 501 | Active | 4840 | –
10 | 7.22 | – | O=C(NCCn1ccc(-c2ccc(F)cc2)n1)N1CCCCC1 | Active | Active | Active | – | Active | 161 | Stability [9]: Stable
11 | 7.66 | 7.00 | O=C(NCCn1ccc(-c2ccc(F)c(F)c2)n1)N1CCCC1 | Active | Active | Active | 501 | Active | 3630 | solubility kinetic [2]: 12.5 to 25 µg/mL (≈ 39 to 78 µM); Stability [9]: Stable
12 | 7.30 | – | O=C(NCCn1ccc(-c2cccc(F)c2)n1)N1CCCCC1 | Active | Active | Active | – | Active | 197 | –
13 | 6.44 | 6.49 | Cc1cccc(-c2ccn(CCNC(=O)N3CCCCC3)n2)c1 | – | – | – | 158 | – | 232 | –
14 | 7.57 | – | O=C(NCCn1ccc(-c2ccc(F)c(F)c2)n1)N1CCCCC1 | – | – | – | – | – | 2910 | selectivity ratio [21]: 616; pIC50 (Trypanosoma cruzi [22]): 6.92
